From PubChem BioAssay
Many of the other results were omitted from the sample, so hits are more common in it than they were.
HSF1 inh: HSF1 inhibition; AID 2098; activity change, negative = inhibition, % at 7.5 µM (by protocol); actives 0.77% (n = 300,000); NIH3T3-HGL HSE-luciferase, MG132-induced, luminescence 8 h; stronger effect = lower value;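 active = more than half of replicate wells show activity change below -50%, luminescence cut by over half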;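 also: luciferase reports HSF-1 transcriptional activity via heat shock element; 0% = median of DMSO wells and -100% = zero luminescence signal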
Hsp70 act: switches on Hsp70 transcription; actives 0.04% (n = 200,000); activation, % at 10 µM; AID 1203; HeLa Hsp70 promoter luciferase reporter, luminescence; scaled: vehicle 0, proteasome-inhibitor control 100%;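 active = activation above the mean across all tested compounds plus 3 SD, cutoff set per campaign, cut at about 5.5% in these data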;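 also: 100% = MG132 at 30 µM as the positive control and 0% = DMSO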
T cruzi repl: blocks replication of Trypanosoma cruzi; T. cruzi beta-gal in NIH3T3, luminescence, 90 h; inhibition, % (no concentration beside the values); actives 1.4% (n = 300,000); AID 1885;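 active = mean inhibition across valid replicates above about 55%, limit read from the data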;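 also: signal also drops with host cell toxicity which is not excluded here; 0% = plate median of DMSO wells and 100% = zero luminescence signal; higher percent means less beta-gal luminescence so fewer parasites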
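Assay system: NIH/3T3 fibroblasts plus reporter T. cruzi. Amount: NIH/3T3 cells, 5,000 per well. Buffer or medium: DMEM, 2% fetal bovine serum. Doses: compound pinned at 50 nL/well, DMSO. Schedule: ≥90 h infection period, 3 h prior cell attachment. Signal: luminescent β-galactosidase signal after 60 min lysis. Read-out: parasite load inhibition, %.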
HSF1 activator: increases HSF-1 driven luciferase reporter signal; actives 1.7% (n = 300,000); activation, % at 9 µM; NIH3T3-HGL HSF-1 luciferase reporter, MG132, 8 h; 100% = twice DMSO control signal; AID 504408;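 active = mean replicate activation of at least 50% with a set share of replicates each reaching 50%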;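 also: 0% = median of the neutral control wells and 100% = twice that signal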
Lmaj promast: inhibitors of Leishmania major promastigote growth. Leishmania major promastigotes, resazurin fluorescence viability. AID 1063. actives 9% (n = 200,000). inhibition, % at 10 µM; in the data active = inhibition above about 50%;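 also: promastigotes grown with compound for 44 hours at 28 °C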
* hit, by the source's call; ? = inconclusive; . = no result shown.

SMILES	HSF1 inh	Hsp70 act	T cruzi repl	HSF1 activator	Lmaj promast
CC/C(O)=C1\C(=O)CC(c2ccccc2)CC1=NC(C)C (configuration not stated)	-5	-1	-1	-21	59*
CC(C)NCCOCCOc1ccccc1F	-3	0	1	16	-1
COc1cccc2c1C(=O)c1c(O)c3c(c(O)c1C2=O)C[C@@](O)(C(=O)CO)C[C@@H]3O[C@H]1C[C@H](N)[C@H](O)[C@H](C)O1	-24	4	51	-22	100*
COc1ccc(C(=O)Nn2c(SCC(=O)NC3CCCCC3)nc3ccccc3c2=O)cc1	-64*	0	-10	-73	-17
Oc1ccc(N2CCN(Cc3ccc(OCCCN4CCCCC4)cc3)CC2)cc1	-1	0	69*	-3	48
CCOCCCn1c(=N)c(C(=O)NCCN2CCOCC2)cc2c(=O)n3cccc(C)c3nc21	.	0	.	.	61*
CCOC(=O)Nc1ccc2c(c1)N(C(=O)CN1CCN(C)CC1)c1ccccc1S2	28	0	71*	?	19
Cc1ccc(-c2nc3c(=O)n(C)c4ccccc4c3o2)cc1	9	0	22	0	63*
CCOC(=O)c1cc(-c2ccccc2)sc1NC(=O)CN1C(=O)NC(CC)(c2ccc(F)cc2)C1=O (configuration not stated)	4	0	60*	16	28
CC(C)COc1ccc(C(=O)OCCN2CCOCC2)c(O)c1	-1	0	5	6	16
Cc1cccc(S(=O)(=O)c2c(N)n(/N=C/c3ccco3)c3nc4ccccc4nc23)c1	19	0	57*	26	53*
COc1ccc(CN2C(=O)c3cccnc3C2=O)cc1S(=O)(=O)NC1CCCCC1	-1	.	1	2	.
CNC(=S)N(Cc1cccs1)Cc1cc2ccc(OC)cc2[nH]c1=O	-4	0	22	21	70*
O=C(/C=C/c1ccc(Cl)cc1Cl)c1nc2ccccc2[nH]1	10	0	2	19	99*
Clc1ccc(CNCCC2=CCCCC2)cc1	-4	0	33	18	90*
CCCn1c(=N)n(CCOCCOCCn2c(=N)n(CCC)c3ccccc32)c2ccccc21	.	0	.	.	88*
CCn1cc(CNC(=O)C2CCC(=O)N(Cc3ccc(Cl)cc3)C2)cn1 (configuration not stated)	-3	.	-14	-16	.
O=C(NNC(=S)Nc1ccccc1)C1CC1	-5	0	-2	5	0
CCc1ccc(NC(=S)N2CCCC(C(F)(F)F)C2)cc1 (configuration not stated)	-29	0	0	-45	96*
CCOC(=O)C1C(=O)OC(C)(C)C1C(C)C(=O)c1ccc(C)cc1C (configuration not stated)	15	0	-6	56*	12
O=C(N[C@@H]1CCC(=O)N(CC[C@H](Sc2ccccc2)c2ccccc2)CC1)OCc1ccccc1	3	.	44	5	.
CCC(C)NCCOCCOc1ccc(Br)cc1 (configuration not stated)	2	0	66*	-6	89*
CCCc1ccc(C(=O)O/N=C(\N)c2ccccn2)cc1	-83*	.	40	-83	.
COc1ccc(-c2oc3ncnc(NCCCN4CCOCC4)c3c2-c2ccc(OC)cc2)cc1	-3	0	44	-8	75*
CCN1C(=O)/C(=C2/Sc3ccc(OC)cc3N2C)SC1=Nc1ccc(C(C)=O)cc1	.	0	.	.	-2
SMILES	HSF1 inh	Hsp70 act	T cruzi repl	HSF1 activator	Lmaj promast
O=C(NNc1ccc(Cl)cc1)c1c(F)cccc1Cl	7	.	.	19	.
CCc1nc(N)nc(N)c1-c1ccc(Cl)c(N=[N+]=[N-])c1	-1	.	.	-1	.
Cc1nnc(SC(C)C(=O)Nc2ccc(Cl)cn2)n1Cc1ccccc1 (configuration not stated)	0	0	-14	9	-1
Cc1ccc(-c2cc(C(F)F)n3ncc(C(=O)N4CCN5CCCC5C4)c3n2)cc1 (configuration not stated)	0	0	3	2	55*
N#C/C(=C/c1ccc(-c2cc(C(=O)O)cc(C(=O)O)c2)o1)c1nc2ccccc2s1	8	-1	5	21	4
CC1=NNC(=O)/C1=C\c1cn(-c2ccccc2)nc1-c1cccs1	17	0	-9	39	100*
Cc1ccc(NC(=O)CC2SC(=O)N(c3ccccc3)C2=O)cc1 (configuration not stated)	17	0	0	36	-3
CCOC(=O)c1cc2c(=O)n3ccccc3nc2n(CCCOC)c1=NC(C)=O	.	0	.	.	12
COc1ccccc1C(C[N+](=O)[O-])c1c(N)n(C)c(=O)n(C)c1=O (configuration not stated)	5	.	-21	3	.
COc1cc(C(=O)OCC(=O)c2c[nH]c3ccccc23)ccc1OCC(=O)N1CCOCC1	3	0	-1	10	3
